What was measured:
Blood = assay: Drug concentration in female albino rat blood assessed as radioactivity per gram of tissue at 20 mg/kg administered as single dose via gastric gavage measured after 3 hrs by autoradiographic analysis; type: ADME, organism-based; design: dose 20 mg/kg, dosed compound name [14C]Sunitinib; conditions: in vivo, po
Outline: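 Sprague Dawley (albino) rats, ca 7-8 weeks old, received a single gastric-gavage dose of [14C]sunitinib L-malate at 20 mg/kg (15 mg freebase/kg, 100 µCi/kg). One animal per sex killed by CO2 at 3, 6, 24, 72 and 168 h, then frozen in CO2/hexane. 30 µm sagittal sections were cut and freeze-dried. Radioactivity per gram quantified by whole-body autoradiography using regression against standards. LOQ 0.04–0.06 µg freebase equiv/g.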

Kidney [1] = assay: Drug concentration in female Lister Hooded pigmented rat kidney assessed as radioactivity per gram of tissue at 20 mg/kg administered as single dose via gastric gavage measured after 72 hrs by autoradiographic analysis; type: ADME, organism-based; design: dose 20 mg/kg, dosed compound name [14C]Sunitinib; conditions: in vivo, po
Outline: (§1)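 Lister Hooded (pigmented) rats, ca 7-8 weeks old, acclimated 7 days, given [14C]sunitinib L-malate by gastric gavage at 20 mg/kg (15 mg freebase/kg, 100 µCi/kg). One male and one female killed by CO2 at 24, 72, 168 and 336 h. Carcasses frozen in solid CO2/hexane and embedded in frozen cellulose. 30 µm sagittal cryosections were freeze-dried. Tissue radioactivity measured by quantitative whole-body autoradiography against calibration standards, with background subtracted.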

[2] = Drug concentration in male albino rat bone marrow assessed as radioactivity per gram of tissue at 20 mg/kg administered as single dose via gastric gavage measured after 24 hrs by autoradiographic analysis; type: ADME, organism-based; design: dose 20 mg/kg, dosed compound name [14C]Sunitinib; conditions: in vivo, po
Ovary = assay: Drug concentration in female albino rat ovary assessed as radioactivity per gram of tissue at 20 mg/kg administered as single dose via gastric gavage measured after 3 hrs by autoradiographic analysis; type: ADME, organism-based, Female gonad; design: dose 20 mg/kg, dosed compound name [14C]Sunitinib; conditions: in vivo, po
Outline: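 Sprague Dawley (albino) and Lister Hooded (pigmented) rats, ca 7-8 weeks old, 179-310 g, acclimated 7 days. Single gavage dose of [14C]sunitinib L-malate (15 mg freebase/kg, 100 µCi/kg). One male and one female killed by CO2 per time point: albino at 3, 6, 24, 72, 168 h; pigmented at 24, 72, 168, 336 h. Carcasses frozen in solid CO2/hexane, 30 µm sagittal sections freeze-dried. Tissue radioactivity read by quantitative whole-body autoradiography against regression of standards, mean background subtracted.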

[3] = Drug concentration in female albino rat salivary gland assessed as radioactivity per gram of tissue at 20 mg/kg administered as single dose via gastric gavage measured after 24 hrs by autoradiographic analysis; type: ADME, organism-based; design: dose 20 mg/kg, dosed compound name [14C]Sunitinib; conditions: in vivo, po
Outline: (§2)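 Sprague Dawley albino rats, ca 7-8 weeks old, dosed once by gastric gavage with [14C]sunitinib L-malate (15 mg freebase/kg, 100 µCi/kg). One male and one female killed by CO2 at 3, 6, 24, 72 and 168 h. Carcasses frozen in solid CO2/hexane, embedded and cut into 30 µm sagittal sections, then freeze-dried. Radioactivity quantified by whole-body autoradiography against standards by regression, background subtracted.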

Small intestine = assay: Drug concentration in female albino rat small intestine assessed as radioactivity per gram of tissue at 20 mg/kg administered as single dose via gastric gavage measured after 6 hrs by autoradiographic analysis; type: ADME, organism-based; design: dose 20 mg/kg, dosed compound name [14C]Sunitinib; conditions: in vivo, po
Lung = assay: Drug concentration in male Lister Hooded pigmented rat lung assessed as radioactivity per gram of tissue at 20 mg/kg administered as single dose via gastric gavage measured after 24 hrs by autoradiographic analysis; type: ADME, organism-based; design: dose 20 mg/kg, dosed compound name [14C]Sunitinib; conditions: in vivo, po
Rattus norvegicus [4] = assay: AUC (0 to infinity) as total radioactivity in female Sprague-Dawley rat plasma at 15 mg/kg, po administered as single dose by LC/MS/MS analysis; type: ADME, organism-based; design: time infinity, dose 15 mg/kg, dosed compound name [14C]Sunitinib, route oral; conditions: in vivo
Outline: (§3)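 Single dose of [14C]sunitinib L-malate as free base, 50 µCi/kg. IV dose was 5 mg/kg by tail vein in 5 females. Oral dose was 15 mg/kg by gavage in 3 females and 3 males. Total radioactivity was by scintillation counting. […] Cmax was read from raw data, t½ by log-linear regression, AUC by linear trapezoidal rule.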

[5] = Drug concentration in female Lister Hooded pigmented rat skeletal muscle assessed as radioactivity per gram of tissue at 20 mg/kg administered as single dose via gastric gavage measured after 24 hrs by autoradiographic analysis; type: ADME, organism-based; design: dose 20 mg/kg, dosed compound name [14C]Sunitinib; conditions: in vivo, po; outline: as §1
Rattus norvegicus [6] = assay: AUC (0 to infinity) as total radioactivity in female Sprague-Dawley rat plasma at 5 mg/kg, iv administered as single dose by LC/MS/MS analysis; type: ADME, organism-based; design: dose 5 mg/kg, dosed compound name [14C]Sunitinib, route intravenous, time infinity; conditions: in vivo; outline: as §3
Large intestine = assay: Drug concentration in female albino rat large intestine assessed as radioactivity per gram of tissue at 20 mg/kg administered as single dose via gastric gavage measured after 3 hrs by autoradiographic analysis; type: ADME, organism-based; design: dose 20 mg/kg, dosed compound name [14C]Sunitinib; conditions: in vivo, po; outline: as §2
Spleen = assay: Drug concentration in male Lister Hooded pigmented rat spleen assessed as radioactivity per gram of tissue at 20 mg/kg administered as single dose via gastric gavage measured after 72 hrs by autoradiographic analysis; type: ADME, organism-based; design: dose 20 mg/kg, dosed compound name [14C]Sunitinib; conditions: in vivo, po
Adrenal = assay: Drug concentration in male albino rat adrenal assessed as radioactivity per gram of tissue at 20 mg/kg administered as single dose via gastric gavage measured after 3 hrs by autoradiographic analysis; type: ADME, organism-based; design: dose 20 mg/kg, dosed compound name [14C]Sunitinib; conditions: in vivo, po
Brain = assay: Drug concentration in male Lister Hooded pigmented rat brain assessed as radioactivity per gram of tissue at 20 mg/kg administered as single dose via gastric gavage measured after 168 hrs by autoradiographic analysis; type: ADME, organism-based; design: dose 20 mg/kg, dosed compound name [14C]Sunitinib; conditions: in vivo, po
[7] = Drug concentration in male Lister Hooded pigmented rat testis assessed as radioactivity per gram of tissue at 20 mg/kg administered as single dose via gastric gavage measured after 72 hrs by autoradiographic analysis; type: ADME, organism-based; design: dose 20 mg/kg, dosed compound name [14C]Sunitinib; conditions: in vivo, po
Kidney [8] = assay: Drug concentration in female albino rat kidney assessed as radioactivity per gram of tissue at 20 mg/kg administered as single dose via gastric gavage measured after 168 hrs by autoradiographic analysis; type: ADME, organism-based; design: dose 20 mg/kg, dosed compound name [14C]Sunitinib; conditions: in vivo, po; outline: as §2
Cynomolgus monkey [9] = assay: Cmax as total radioactivity in female cynomolgus monkey plasma at 6 mg/kg, po administered as single dose by LC/MS/MS analysis; type: ADME, organism-based, Macaca fascicularis; design: dose 6 mg/kg, dosed compound name [14C]Sunitinib, route oral; conditions: in vivo
Outline: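 Cynomolgus monkeys of both sexes received one oral gavage of [14C]sunitinib L-malate at 6 mg/kg (37 µCi/kg). Femoral-vein blood was taken into heparin from 0.5 to 336 h. Plasma was kept cold and protected from light, then stored at -80 °C. Total radioactivity was by scintillation counting and sunitinib by methanol-extraction LC-MS-MS. Cmax was from raw data, t½ from the log-linear terminal slope, AUC(0-∞) by linear trapezoidal rule.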

[10] = Drug concentration in male Lister Hooded pigmented rat brown fat assessed as radioactivity per gram of tissue at 20 mg/kg administered as single dose via gastric gavage measured after 168 hrs by autoradiographic analysis; type: ADME, organism-based, Brown adipose tissue; design: dose 20 mg/kg, dosed compound name [14C]Sunitinib; conditions: in vivo, po
Rattus norvegicus [11] = assay: Cmax as total radioactivity in male Sprague-Dawley rat plasma at 15 mg/kg, po administered as single dose by LC/MS/MS analysis; type: ADME, organism-based; design: dose 15 mg/kg, dosed compound name [14C]Sunitinib, route oral; conditions: in vivo; outline: as §3
Thymus = assay: Drug concentration in male albino rat thymus assessed as radioactivity per gram of tissue at 20 mg/kg administered as single dose via gastric gavage measured after 3 hrs by autoradiographic analysis; type: ADME, organism-based; design: dose 20 mg/kg, dosed compound name [14C]Sunitinib; conditions: in vivo, po
[12] = Drug concentration in male Lister Hooded pigmented rat eye assessed as radioactivity per gram of tissue at 20 mg/kg administered as single dose via gastric gavage measured after 24 hrs by autoradiographic analysis; type: ADME, organism-based; design: dose 20 mg/kg, dosed compound name [14C]Sunitinib; conditions: in vivo, po
[13] = Drug concentration in female Lister Hooded pigmented rat uveal tract assessed as radioactivity per gram of tissue at 20 mg/kg administered as single dose via gastric gavage measured after 168 hrs by autoradiographic analysis; type: ADME, organism-based; design: dose 20 mg/kg, dosed compound name [14C]Sunitinib; conditions: in vivo, po; outline: as §1
Cynomolgus monkey [14] = assay: Terminal half life as total radioactivity in male cynomolgus monkey plasma at 6 mg/kg, po administered as single dose by LC/MS/MS analysis; type: ADME, organism-based, Macaca fascicularis; design: dose 6 mg/kg, dosed compound name [14C]Sunitinib, route oral; conditions: in vivo

Compound `CCN(CC)CCNC(=O)c1c(C)[nH]c(/[14CH]=C2\C(=O)Nc3ccc(F)cc32)c1C.O=C(O)C[C@H](O)C(=O)O` has a Radiolabel recovery (Blood) of 1.66 ugequiv, a Radiolabel recovery (Kidney [1]) of 0.19 ugequiv and a Radiolabel recovery [2] of 0.38 ugequiv. The Radiolabel recovery (Ovary) was 10.92 ugequiv, the Radiolabel recovery [3] was 2.65 ugequiv and the Radiolabel recovery (Small intestine) was 10.28 ugequiv. It also gave a Radiolabel recovery (Lung) of 1.55 ugequiv, an AUC (Rattus norvegicus [4]) of 69949 ng.Eq.hr/ml and a Radiolabel recovery [5] of 0.25 ugequiv. It also gave an AUC (Rattus norvegicus [6]) of 17427 ng.Eq.hr/ml, a Radiolabel recovery (Large intestine) of 7 ugequiv and a Radiolabel recovery (Spleen) of 0.13 ugequiv. For the same compound, the Radiolabel recovery (Adrenal) was 25.22 ugequiv, the Radiolabel recovery (Brain) was 0.06 ugequiv and the Radiolabel recovery [7] was 0.87 ugequiv. It also gave a Radiolabel recovery (Kidney [8]) of 0.09 ugequiv, a Cmax (Cynomolgus monkey [9]) of 214 ngequiv/ml and a Radiolabel recovery [10] of 0.06 ugequiv. The Cmax (Rattus norvegicus [11]) was 5220 ngequiv/ml, the Radiolabel recovery (Thymus) was 6.89 ugequiv and the Radiolabel recovery [12] was 7.8 ugequiv. For the same compound, the Radiolabel recovery [13] was 276.19 ugequiv and the “beta t1/2” value (Cynomolgus monkey [14]) was 222 h.

— ChEMBL document CHEMBL3525900, “Pharmacokinetics, distribution, and metabolism of [14C]sunitinib in rats, monkeys, and humans” (Drug Metab Dispos, 2012)
